In all, about 2,500 compounds went through this assay and about 460 (18%) were called active.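 How the source made its calls: active means mean activation above a cutoff of low control average plus 3 SD from the earlier screen (cut at about 12% in these data); inactive means the rest.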 A selection follows.

This experiment in a line: compound fluorescence interference without thin filaments, confirmation, artefact control for cardiac RTF calcium sensitizer project, biochemical (AID 504382). The note with it: IANBD fluorescence interference counterscreen, buffer, EC20 Ca2+; at 7.2 µM; hits give high values; scaled: EC20 calcium 0, EC100 calcium 100. The method, boiled down:
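Medium: MOPS/KCl/MgCl2/EGTA/NTA/DTT buffer, pH 7.2 | Reagent: EC20 calcium, 0.472 mM | Compound dosing: 7.2 µM single dose | Times: 15 min compound exposure at 25 °C | Signal: Fluorescence, 480/540 nm | Measure: Interference relative to controls | Repeats: Triplicate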
As to `CC(=O)NC(CCS(C)(=O)=O)C(=O)Nc1cc(C)on1` (stereo not drawn), the fluorescence artifact activation is 0.57% (inactive).
Then `COc1ccc2[nH]c3c(c2c1)CCNC3c1ccc([N+](=O)[O-])o1` (stereo not drawn), with -0.02% (inactive).
Consider `Cc1ccc(NC(=O)C(C)Sc2nnc(C)n2C2CC2)cc1S(=O)(=O)N1CCOCC1` (stereo not drawn), for which the fluorescence artifact activation was 0.96% (inactive).
Take `CS(=O)(=O)N(CC(=O)N/N=C/c1ccco1)c1ccccc1Br`: the fluorescence artifact activation was 48.6% (active).
`COc1cc(OC)cc(-c2c(-c3cccs3)c3cc(-c4ccc(SC)cc4)ccc3n2C)c1`: the fluorescence artifact activation is 5.67% (inactive).
Take `Cc1ccnc(N/C=C(\C#N)c2nc(-c3cccc(Br)c3)cs2)c1`: the fluorescence artifact activation is 5.15% (inactive).
`Cc1cc(S(=O)(=O)N2CCCC(C(=O)Nc3ccc(C(=O)O)cc3)C2)ccc1Cl` (stereo not drawn): the fluorescence artifact activation was 1.39% (inactive).
Consider `COCCNC(=O)[C@H]1C[C@@H]1[C@H](NP(=O)(c1ccccc1)c1ccccc1)c1ccccc1`, for which the fluorescence artifact activation is 1400% (active).
Then `CCCN(CCC)S(=O)(=O)c1ccc(C(=O)OCCN2C(=O)c3cccc4c(N5CCOCC5)ccc(c34)C2=O)cc1`, with 4.63% (inactive); and `CC(C)c1ccc(/C=C2\Oc3c(ccc(O)c3CN3CCN(C)CC3)C2=O)cc1`, with -0.06% (inactive).
The figure for `Cc1ccccc1-n1c(O)c(/C=C/C=Nc2ccccc2)c(=O)[nH]c1=O` is 2.27% (inactive); for `O=C(CCSc1ccccc1)N1CCN(C(=O)c2ccco2)CC1` it is 25.9% (active); for `COc1ccc(/C=C2\SC(=S)N(CCCC(=O)Nc3ccccn3)C2=O)cc1OC` it is 0.11% (inactive).
On to `O=C1CCC(=O)N(O)CCCCCNC(=O)CCC(=O)N(O)CCCCNC(=O)CCC(=O)N(O)CCCCCN1`, for which the fluorescence artifact activation was -0.06% (inactive).
Then `COC1=C/C(=C/c2c(N)n3cc(C)sc3nc2=O)C=CC1=O`, with -0.03% (inactive); and `CCCN1C(=O)/C(=C/C=C2\N(CC)c3ccccc3C2(C)C)SC1=S`, with 0.48% (inactive).
Regarding `CC1=C(C(=O)N(C)C)C(c2ccc(C)s2)NC(=S)N1` (stereo not drawn), the fluorescence artifact activation was 0.26% (inactive).
Consider `O=C(Cc1nc2ccccc2[nH]c1=O)c1ccccc1`, for which the fluorescence artifact activation was 0.01% (inactive).
Take `CCc1ccc(Nc2n[n+](-c3ccccc3)c(-c3ccc(N(CC)CC)cc3)s2)cc1`: the fluorescence artifact activation is -0.01% (inactive).
The figure for `COc1ccc(C(=O)OC/C(O)=C(\C#N)c2nc3ccccc3[nH]2)cc1S(=O)(=O)N1CCOCC1` is 0.13% (inactive); for `COCCNC(=O)c1c(CS(=O)(=O)c2ccccc2)noc1C(=O)NCc1ccccc1` it is -0.04% (inactive).
In the case of `O=C(COC(=O)/C=C/c1ccc(Cl)cc1)NCCN1C(=O)CSC1=O`, the fluorescence artifact activation was -0.09% (inactive).
`CCOC(=O)c1cnc2ccccc2c1Nc1ccc(C(=O)O)cc1`: the fluorescence artifact activation is 50% (active).
On to `Cc1ccc(NC(=S)Nc2ccc3nc(-c4ccccn4)c(-c4ccccn4)nc3c2)cc1C`, for which the fluorescence artifact activation is 0% (inactive).
On to `CN(C)CCCN1C(=O)c2cccc3c([N+](=O)[O-])ccc(c23)C1=O`, for which the fluorescence artifact activation is 14.2% (active).
Turning to `O=C(Nc1ccc(S(=O)(=O)Nc2ncccn2)cc1)c1nn(Cc2ccccc2)c(=O)c2ccccc12`, the fluorescence artifact activation is 303% (active).
In the case of `Cc1ccc(NC(=O)Nc2ccc(F)cc2)cc1Cl`, the fluorescence artifact activation was 4.13% (inactive).
Take `COC(=O)CCCNC(=O)CCc1nnc(-c2ccc(-c3ccccc3)cc2)o1`: the fluorescence artifact activation is -0.05% (inactive).
Regarding `Cc1ccc(N=Nc2c(O)[nH]c3ccc(F)cc23)cc1`, the fluorescence artifact activation was 6.29% (inactive).
For `CCc1ccc(-n2c(O)c(C=NCCN(CC)CC)c(=O)[nH]c2=O)cc1`, the fluorescence artifact activation is 2.92% (inactive).
In the case of `OCCN(CCO)c1nc(N2CCCCC2)c2nc(N(CCO)CCO)nc(N3CCCCC3)c2n1`, the fluorescence artifact activation is 11.3% (inactive).
As to `Brc1ccc(C2=CC(c3cccs3)n3ncnc3N2)cc1` (stereo not drawn), the fluorescence artifact activation was 0.13% (inactive).
On to `COc1cccc2c1C(=O)c1c(O)c3c(c(O)c1C2=O)CC(O)(C(C)=O)CC3OC1CC(N(C)C)C(O)C(C)O1` (stereo not drawn), for which the fluorescence artifact activation was 0% (inactive).
The figure for `CN1CCc2c(sc(/N=C/c3ccco3)c2C(N)=O)C1` is 0.04% (inactive).
Turning to `COc1cc(/C=C/C(=O)c2ccc3c(c2)OCO3)cc(Cl)c1O`, the fluorescence artifact activation is 1.66% (inactive).
Then `N=c1oc2c3c4c(cc2cc1C(=O)Nc1ccccc1)CCCN4CCC3`, with 4.85% (inactive); and `CCNC(=O)COc1ccc(-c2ccccc2)cc1`, with 0.09% (inactive).
For the compound `CN(C)c1ccc(/C=C(/C(=O)c2ccc(Cl)cc2Cl)n2cncn2)cc1`, the fluorescence artifact activation was -0.05% (inactive).
Then `CC(=O)c1cccc(NC(=O)Cn2nc(-c3ccccc3Cl)ccc2=O)c1`, with 0.29% (inactive); and `CCN(CC)c1ccc(/C=C(/C#N)C(=O)NC(C)C)o1`, with 0.06% (inactive); and `CN1CCC/C1=C/C=C1\SC(=S)NC1=O`, with 0.02% (inactive).
Regarding `NC(=O)NC(Cc1ccccc1)C(=O)NCC1(N2CCCCC2)CCCCC1` (stereo not drawn), the fluorescence artifact activation was 7.54% (inactive).
As for `CCCn1c(=N)n(CC(O)c2ccco2)c2ccccc21` (stereo not drawn), the fluorescence artifact activation is 0.03% (inactive).
For the compound `N#C/C(=C\c1ccc(Sc2ccc(Cl)cc2)o1)c1nc2ccccc2[nH]1`, the fluorescence artifact activation was -0.03% (inactive).
As to `CC(=O)Nc1ccc(Nc2cc(N(C)C)c3nonc3c2[N+](=O)[O-])cc1`, the fluorescence artifact activation is 33.2% (active).
Then `CCc1ccc2c(c1)C(NC(C)=O)C(=O)N2CC` (stereo not drawn), with -0.03% (inactive).
The figure for `COc1ccc(Cc2n[nH]c(=O)c3ccccc23)cc1OC` is 0.32% (inactive).
As for `CCN1CC=C2C(C#N)=C(N)C(C#N)(C#N)C(c3cc(Cl)ccc3Cl)C2C1` (stereo not drawn), the fluorescence artifact activation was 95% (active).
For `CCN(CC)c1ccc2c(c1)OC(N)=C(C#N)C2c1cccnc1` (stereo not drawn), the fluorescence artifact activation was 2.43% (inactive).
Regarding `CCOC(=O)C(C#N)C(c1cccnc1)c1c(C)[nH][nH]c1=O` (stereo not drawn), the fluorescence artifact activation is 0.03% (inactive).
The figure for `COc1ccc(CNCc2cccc(Cl)c2)cc1` is 0.14% (inactive).
In the case of `CC(=O)Nc1ccc(S(=O)(=O)NCCC(=O)OCC(=O)c2cc(C)ccc2C)cc1`, the fluorescence artifact activation was 0.05% (inactive).
Regarding `CCOc1nc(OCC)c2[nH]c(C(=O)O)c(Br)c2n1`, the fluorescence artifact activation was 0.34% (inactive).
For `CN1CC=C2C(C#N)=C(N)C(C#N)(C#N)C(c3ccsc3)C2C1` (stereo not drawn), the fluorescence artifact activation was 0.22% (inactive).
On to `CCOC(=O)N1CCN(C(=S)Nc2ccccc2C)CC1`, for which the fluorescence artifact activation was 7.89% (inactive).
Take `CCN1C(=O)c2cccc3c(NC(=O)c4ccc5c(c4)OCCO5)ccc1c23`: the fluorescence artifact activation is 36.4% (active).
In the case of `N#C/C(=C/c1ccc(N2CCOCC2)o1)c1ccc(Cl)cc1`, the fluorescence artifact activation was 0% (inactive).
For the compound `O=C1N(c2cccc(Cl)c2)C(c2ccccc2)N2CCCN12` (stereo not drawn), the fluorescence artifact activation was -0.04% (inactive).

The values are drawn from PubChem BioAssay AID504382 (The Scripps Research Institute Molecular Screening Center, 2011).
